Experiment [1] concerns Mus musculus. Put plainly: In vivo anaesthetic activity after intravenous administration in MF-1 mice was determined by loss of righting reflex using probit analysis. It counts as functional.
In experiment [2] the target is GABA-A receptor; anion channel. Nature of the experiment: Inhibition of [35S]TBPS binding to Gamma-aminobutyric acid A receptor of rat brain membranes. It counts as cell membranes, Membrane.
The subject of experiment [3] is Mus musculus. Put plainly: In vivo anaesthetic activity after intravenous administration in MF-1 mice was determined by loss of righting reflex using probit analysis; Convulsant. It counts as functional, organism-based.
The species entered for experiment [4] is Rattus norvegicus. Put plainly: Time taken for 50% decrease in the BSR in male Wistar rats. Type of experiment: functional.
The species entered for experiment [5] is Rattus norvegicus. Nature of the experiment: Burst suppression ratio (BSR) profile in male Wistar rats. Type of experiment: functional. The gist of the method: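 Male Wistar rats (218–420 g), with extradural electrodes implanted and at least 7 days recovery, lightly hand-restrained. IV injection over 10 s into a tail vein by computer-controlled infusion pump. […] BSR extracted from EEG. Read-outs: onset (first 0.25 s burst-suppression epoch), time to max BSR, time to 50% BSR decrease, time to regain righting reflex. Mean and SEM.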

The species named for experiment [6] is Rattus norvegicus. Nature of the experiment: Time required to gain the righting reflex in male Wistar rats. Type of experiment: functional, organism-based.
For experiment [7], the species on record is Rattus norvegicus. Put plainly: Time taken to reach the maximum BSR in male Wistar rats. It counts as functional.
The species named for experiment [8] is Rattus norvegicus. Nature of the experiment: Maximum BSR reached in male Wistar rats. It counts as functional.
The species entered for experiment [9] is Rattus norvegicus. Nature of the experiment: Time to the first 0.25 s burst suppression epoch(onset of anaesthesa) in male Wistar rats. Type of experiment: functional.
In experiment [10] the test system is GABA-A receptor; anion channel. Nature of the experiment: Inhibition of [35S]TBPS binding to Gamma-aminobutyric acid A (GABA-A) receptor of rat whole brain membranes (inactive). Type of experiment: cell membranes. The gist of the method: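 Rat whole-brain membranes. Inhibition of [35S]TBPS radioligand binding at the GABA-A receptor. […] Means of three experiments.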

We go through 15 compounds from ChEMBL document CHEMBL1134015 (Bioorg Med Chem Lett, 2001).

The term IC50 denotes the concentration that gives 50% inhibition.

`CNc1c(C(C)C)cc(CN2CCOCC2)cc1C(C)C` gave an HD50 with Mus musculus [1] of 51 µM/kg. Moreover, the IC50 in experiment [2] is above 100 µM.
On to `CC(C)c1cc(CN2CCOCC2)cc(C(C)C)c1`, for which, in the experiment on Mus musculus [3], the HD50 result is “Convulsant”. The compound further yielded an IC50 in experiment [2] above 30 µM.
Consider `CC(C)c1cc(CN2CCSCC2)cc(C(C)C)c1O`, for which, in the experiment with Mus musculus [1], the HD50 stood at 25.5 µM/kg. The compound also had an IC50 in [2] of 27.6 µM.
In turn, `CC(C)c1cc(CN2CCOCC2)cc(C(C)C)c1O` gave an Offset time in the experiment filed under Rattus norvegicus [4] of 1.7 min. Further, the BSR in the experiment filed under Rattus norvegicus [5] was determined as 51 µM/kg. Further, the Recovery time in the experiment filed under Rattus norvegicus [6] worked out at 3.8 min. In addition, the HD50 in the experiment on Mus musculus [1] amounted to 32 µM/kg. For the same compound, the “Time to max. BSR” value in the experiment listed under Rattus norvegicus [7] amounted to 40 s. In addition, the “Max BSR” value in the experiment listed under Rattus norvegicus [8] was 54.9%. In experiment [2], this compound showed an IC50 above 100 µM. Also, the Onset time in the experiment listed under Rattus norvegicus [9] was 16.2 s.
For `CCOC(=O)C1CCN(Cc2cc(C(C)C)c(O)c(C(C)C)c2)CC1`, the HD50 in the experiment with Mus musculus [1] stood at 19 µM/kg. The compound further registered an IC50 in experiment [2] of 31 µM.
In the experiment listed under Rattus norvegicus [4], `CC(C)c1cccc(C(C)C)c1O` [PROPOFOL] had an Offset time of 1.4 min. The Recovery time in the experiment listed under Rattus norvegicus [6] amounted to 5.2 min. The HD50 in the experiment with Mus musculus [1] is 68 µM/kg. Besides, the “Time to max. BSR” value in the experiment listed under Rattus norvegicus [7] was 30 s. The “Max BSR” value in the experiment filed under Rattus norvegicus [8] is 55%. The Onset time in the experiment listed under Rattus norvegicus [9] was determined as 13.2 s.
With `CC(C)c1cc(CN2CCOCC2)cc(C(C)C)c1N(C)C`, the HD50 with Mus musculus [1] worked out at 83 µM/kg. The IC50 in experiment [2] is above 30 µM.
Take `CC(C)c1cc(CCN2CCOCC2)cc(C(C)C)c1O`: the HD50 with Mus musculus [1] came out at 35.8 µM/kg. In addition, the IC50 in experiment [2] was above 100 µM.
The like results for `CC(C)c1cc(CN(C)Cc2ccccc2)cc(C(C)C)c1O` were, in that order, 25.1 µM/kg and above 10 µM.
The like results for `CC(=O)N1CCN(Cc2cc(C(C)C)c(O)c(C(C)C)c2)CC1` were, in that order, 38.8 µM/kg and above 100 µM.
Compound `CC(C)c1cc(CN2CCOCC2)cc(C(C)C)c1N` yielded an HD50 in the experiment on Mus musculus [1] of 36.5 µM/kg. The compound also returned an IC50 in [2] above 100 µM.
For `CC(C)c1cc(CN2CCSCC2)cc(C(C)C)c1N`, in that order: 22.9 µM/kg and above 100 µM.
In the case of `CC(C)c1cc(C(=O)CN2CCSCC2)cc(C(C)C)c1O`, in the experiment on Mus musculus [1], the HD50 was 68.5 µM/kg. The compound further gave an IC50 in experiment [2] above 10 µM.
For `CC(=O)Nc1c(C(C)C)cc(CN2CCOCC2)cc1C(C)C`, in that order: above 282 µM/kg and above 10 µM.
Compound `CCOC(=O)C1CCN(Cc2cc(C(C)C)c(N)c(C(C)C)c2)CC1` gave an HD50 with Mus musculus [1] of 14.4 µM/kg. In addition, the IC50 result in experiment [10] is “Not Active”.
